Active and inactive are the calls of the source. The calls are words filed in the database; no cut-off is given here.
Columns and labels:
A549 = assay: Cytotoxicity against human A549 cells after 72 hrs; assay type: functional, cell-based; conditions: A549, 72 h
Procedure, shortened: (§1)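 Human A549 (lung) and HL-60 (leukemia) cancer cells were exposed to compounds up to a maximum of 100 µM, and cell growth was measured. IC50 is the concentration that inhibits 50% of cell growth, reported as mean ± SD of experiments run in triplicate. Mitoxantrone served as the reference compound.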

HL-60 = assay: Cytotoxicity against human HL60 cells after 72 hrs; assay type: functional, cell-based; conditions: HL-60, 72 h; procedure, shortened: as §1
[1] = Antioxidant activity assessed as trolox equivalents of peroxyl radical scavenging activity at 1 uM by ORAC assay; assay type: functional
[2] = Antioxidant activity assessed as reduction of Copper(I) at 1 uM; assay type: functional
[3] = Antioxidant activity assessed as reduction of Copper(I) at 5 uM; assay type: functional
[4] = Antioxidant activity assessed as Cu2+ chelating activity at 1 uM; assay type: functional
[5] = Antioxidant activity assessed as Cu2+ chelating activity at 5 uM; assay type: functional
[6] = Antioxidant activity assessed as trolox equivalents of peroxyl radical scavenging activity at 5 uM by ORAC assay; assay type: functional

| SMILES | IC50 (A549) | IC50 (HL-60) | Activity [1] | Activity [2] | Activity [3] | Activity [4] | Activity [5] | Activity [6] |
| --- | --- | --- | --- | --- | --- | --- | --- | --- |
| C=C(CC[C@@H](C)[C@H]1CC[C@@H]([C@@H]2CC=C3C[C@@H](O)CC[C@]3(C)C2=O)[C@]1(C)CCO)C(C)C | 4.97 µM | 17.8 µM | inactive | inactive | inactive | inactive | inactive |  |
| O=C1c2c(O)ccc(O)c2C(=O)c2c(NCCNCCO)ccc(NCCNCCO)c21 [MITOXANTRONE] | 7.83 µM | 8.1 µM |  |  |  |  |  |  |
| CC(=O)OC(C)(C)[C@@H](C)CC[C@@H](C)[C@H]1CC[C@H]2[C@@H]3C[C@@H](O)[C@@]4(O)C[C@@H](O)CC[C@]4(C)[C@H]3CC[C@]12C | 36.5 µM | 42.8 µM | inactive | inactive | inactive | inactive | inactive |  |
| C[C@H](CC[C@H](C)C(C)(C)O)[C@H]1CC[C@H]2[C@@H]3C[C@@H](O)[C@@]4(O)C[C@@H](O)CC[C@]4(C)[C@H]3CC[C@]12C | > 100 µM | 59.1 µM | inactive | inactive | inactive | inactive | inactive |  |
| C=C1CC/C=C(\C)CC[C@H](C2=CC[C@H](C(C)(C)O)OC2)C[C@H]1O [LOBOCOMPACTOL A] | > 100 µM | 48.2 µM |  | inactive | inactive | inactive | inactive | 1.4 µM |
| C=C1CC/C=C(\C)CC[C@@H](C2=CC[C@H](C(C)(C)O)OC2)C[C@H]1O [LOBOCOMPACTOL B] | > 100 µM | 37.5 µM |  | inactive | inactive | inactive | inactive | 1.3 µM |
| C=C[C@@]1(C)CC[C@H](C2=CC[C@H](C(C)(C)O)OC2)C[C@@H]1C(=C)C [LOBATRIENE] | 31.1 µM | 33.8 µM | inactive | inactive | inactive | inactive | inactive |  |
| C=C[C@@]1(C)CC[C@H](C2=CC[C@H](C(C)(C)O)OC2=O)C[C@@H]1C(=C)C [LOBATRIENOLIDE] | 23 µM | 24.8 µM | inactive | inactive | inactive | inactive | inactive |  |
